TRPC6 act: mouse TRPC6 channel activation; hit rate 0.13% among 310,000; B-score at 10 µM; HEK293-TRPC6 membrane potential dye fluorescence; stronger effect = higher value; AID 2550;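 active = B-score of the integrated fluorescence ratio above library mean plus 3 SD, and starting fluorescence ratio within library mean plus 5 SD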;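 note: higher score means more depolarization so channel activation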
TRPC4 block: TRPC4 (mouse) channel inhibition; AID 2247; Q9QUQ5; B-score at 10 µM; HEK293 TRPC4beta/mu-opioid, DAMGO-evoked Fluo4 calcium flux; stronger effect = lower value; hit rate 0.39% among 300,000;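 active = B-score over 3 SD under the library average, no early fluorescence shift, positive overall ratio signal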
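Material: HEK293 cells with stable TRPC4beta plus mu-opioid receptor expression; probe or stimulus: DAMGO in two steps, submaximal then maximal; technique: Fluo4 calcium fluorescence by kinetic imaging, 5 s 1 Hz baseline; measure: integrated fluorescence ratio relative to baseline, converted to per-well B score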
TRPC4 PAM: allosteric potentiators of mouse TRPC4 channel; Q9QUQ5; HEK293 TRPC4beta/mu-opioid, DAMGO EC20, Fluo-4 Ca2+ flux; stronger effect = higher value; B-score at 10 µM; hit rate 0.42% among 310,000; AID 2227;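 active = B-score of calcium response area above 5 SD of library B-scores, with initial fluorescence ratio within 5 SD of library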
TRPC6 inhibitor: inhibitors of mouse TRPC6 channel | Q61143 | B-score at 10 µM | HEK293-TRPC6, membrane potential dye, ACh-evoked depolarization; stronger effect = lower value | hit rate 1.1% among 310,000;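 active = B-score under library mean minus 3 SD, initial fluorescence not abnormally high, positive integrated signal ratio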;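 note: B-score derived from integrated fluorescence ratio over the kinetic read; more negative B-score means stronger inhibition of depolarization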
TRPC4 agonist: activators of mouse TRPC4 channel; Q9QUQ5; HEK293 TRPC4beta/mu-opioid, Fluo4 calcium fluorescence; stronger effect = higher value; B-score at 10 µM; hit rate 0.49% among 310,000; AID 2237;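 active = B-score above 5 SD of library B-scores, and initial fluorescence ratio not above library mean plus 5 SD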;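 note: positive B-score marks a calcium rise read as TRPC4 activation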
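Test system: HEK293 cells stably co-expressing mouse TRPC4beta and mu-opioid receptor | Schedule: Fluo4 dye loading 45 min at room temperature, 110 s recording | Measured by: Kinetic Fluo4 calcium fluorescence, 5 s baseline at 1 Hz | Evaluation: B score of integrated ratio | Controls: Buffer (low) and maximal DAMGO (high)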
Hits are given with their value; n = inactive. Only some compounds are listed: those with a hit (about 2.3% of all), similar ones and a draw of the others.

SMILES	TRPC6 act	TRPC4 block	TRPC4 PAM	TRPC6 inhibitor	TRPC4 agonist
COc1ccc(S(=O)(=O)N2CCN(C(=O)c3sccc3-c3ccccc3)CC2)cc1	n	n	n	n	n
CCOc1ccccc1N(CC(=O)N1CCOCC1)S(=O)(=O)c1ccc(SC)cc1	n	n	n	n	175
CCN(CC)CCN(C(=O)c1ccc2c(c1)CCCC2)c1nc2ccc(F)cc2s1	n	n	n	n	n
Cc1cccc(NC(=O)CCNS(=O)(=O)c2cc(Br)cnc2N)c1C	n	n	n	n	n
Cc1ccc(C)c(OCCCN2CCNCC2)c1	n	n	n	n	n
CC(NCCS(=O)(=O)c1ccc(Cl)cc1)c1cccc(Cl)c1 (centres undefined)	n	n	n	n	n
O=S(=O)(c1ccc(Br)cc1Cl)N1CCN(CCO)CC1	n	n	n	n	83
COc1cccc(COc2cc3ccccc3nc2C)c1	n	n	n	n	n
CCN(CC)CCN(C(=O)c1ccccc1OC)c1nc2ccc(F)cc2s1	n	-6	n	n	n
Clc1ccc(CN2C3=NCCN3c3ccccc32)cc1Cl	n	-6	n	n	n
CC(Oc1ccc(Br)cc1)C(=O)Nc1ccc(S(=O)(=O)N(C)C2CCN(C)CC2)cc1 (centres undefined)	n	n	n	n	63
Cc1cc2[nH]c(=O)c(=O)[nH]c2cc1S(=O)(=O)Nc1cccc(Cl)c1C	n	n	n	n	n
CC(NCc1cc(Br)ccc1OCC(=O)NCc1ccccc1)c1ccccc1 (centres undefined)	n	-8	n	n	61
CCn1nccc1C(=O)Nc1cc(Cl)cc(Cl)c1	n	-5	n	n	n
O=C(NCCCN1CCN(CCCNC(=O)c2cccc(Cl)c2)CC1)c1cccc(Cl)c1	n	n	18	n	n
Cc1cc(Nc2ncc(Cl)cc2Cl)n(-c2ccccc2C)n1	n	-7	n	n	n
Cc1ccc(C)c(NC2CCCCC2NS(=O)(=O)c2ccccc2)c1 (centres undefined)	n	n	n	n	n
CC(NC(=O)c1cc2cc(Br)ccc2oc1=N)c1ccccc1 (centres undefined)	n	n	n	n	n
N#Cc1ncc(-c2ccc3c(c2)OCCOCCOCCOCCOCCO3)nc1C#N	n	-6	n	n	n
CCC(C)N(C(=O)Cn1nnc2ccccc21)C(C(=O)Nc1ccc(F)cc1)c1cccc(OC)c1 (centres undefined)	14	n	n	n	n
COc1ccc(CCN(C)CCC(=O)Nc2c(C)cc(C)cc2C)cc1OC	n	n	n	n	111
CC(=O)N(c1ccc(Cl)cc1)c1c[nH]c2ccccc12	n	-6	n	n	n
O=C1CSC(c2cccc(F)c2)N1c1c(F)cccc1F (centres undefined)	n	n	n	n	n
Cc1nn(C)c(C)c1Sc1ccc(Br)cc1	n	-6	n	n	n
CCOc1cc2c3c(c1)C(C)=CC(C)(C)N3C(=O)C2=O	n	n	n	n	n
SMILES	TRPC6 act	TRPC4 block	TRPC4 PAM	TRPC6 inhibitor	TRPC4 agonist
Oc1c(C=C2N=c3ccccc3=N2)sc(=S)n1-c1ccccc1	n	n	n	n	n
CCOC(=O)c1ccccc1NC(=O)COC(=O)CC1CCCCC1	n	n	n	n	n
Cc1ccc(C(=O)Nc2c(-c3cccs3)nc3cc(C)ccn23)cc1	n	n	n	n	n
CC1(C(=O)NC(=S)NNC(=O)c2ccncc2)CCCCC1	n	n	n	n	97
CCc1noc(C)c1C(=O)Nc1nc(-c2ccc(OC)cc2OC)cs1	n	n	n	n	n
COC(=O)c1ccc(CSc2nc3ccccc3c(=O)n2CC(C)C)o1	n	-7	n	n	n
O=C(COc1ccc(Br)cc1)N1CCN(S(=O)(=O)/C=C/c2ccccc2)CC1	n	n	11	n	n
Cc1ccc(C)c(CS(=O)(=O)c2cn(CC(=O)N3CCC(C)CC3)c3ccccc23)c1	n	n	n	n	n
CC1CCN(CCCNC(=O)c2cn(C)c3ccc(S(=O)(=O)N4CCCC4)cc3c2=O)CC1	n	n	n	n	n
O=C(CN1CCN(C(=O)C2CCCO2)CC1)Nc1cc(Cl)ccc1Cl (centres undefined)	n	n	n	n	n
Cc1cccc2cc(CN(CCCN(C)C)C(=S)NCCc3ccccc3)c(=O)[nH]c12	n	-6	n	n	n
Cc1cc(Cl)c(Cl)cc1S(=O)(=O)NCCCn1ccnc1	n	n	11	n	n
O=C(COc1cccc2ccccc12)N/N=C/c1ccccc1OCc1ccc(C(=O)O)cc1	n	-5	n	n	n
CC(=O)C1=C(C)Nc2ncnn2C1c1ccccc1F (centres undefined)	n	n	n	n	n
CC1CCN(C(C(=O)NC2CCCCC2)c2cc3c(cc2[N+](=O)[O-])OCO3)CC1 (centres undefined)	n	n	11	n	n
CCC(c1nnnn1CCc1ccccc1)N(Cc1ccco1)Cc1cc2cccc(C)c2[nH]c1=O (centres undefined)	n	n	11	n	n
NC(=S)N/N=C1/CCSc2ccc3ccccc3c21	n	n	17	n	n
COC(=O)c1c(NC(=O)CSc2ncn[nH]2)sc(C)c1C	n	-7	n	n	n
Cc1ccc(N=Cc2cc3c(cc2O)OC(N)=C(C#N)C3c2ccccc2)cc1 (centres undefined)	n	n	n	n	n
CC(=O)OCC1CCCC2=C(C)C(=O)CCC21COC(C)=O (centres undefined)	n	n	n	n	n
COc1cc2ccccc2nn1	n	n	n	n	n
N#Cc1ccccc1NC(=O)CNc1ccccc1N1CCCCC1	n	n	n	n	n
O=C(CCCc1c[nH]c2ccccc12)NCc1ccccc1C(F)(F)F	n	n	n	n	n
CCCN(CCC)CCCNC(=O)c1cn(CC)c2ccc(S(=O)(=O)N3CCOCC3)cc2c1=O	n	n	n	n	45
O=C(c1ccc(S(=O)(=O)Nc2ccccc2)cc1)N1CCCC(C(F)(F)F)C1 (centres undefined)	n	n	n	n	54
CCCOc1cccc(C2C(C(=O)c3cccs3)=C(O)C(=O)N2Cc2cccnc2)c1 (centres undefined)	n	n	n	n	n
OC1(c2ccccc2)CN(c2ccccc2)C2=[N+]1CCS2 (centres undefined)	n	-9	n	n	72
Fc1ccc(CNC2CCN(Cc3ccccc3)CC2)cc1	n	n	n	n	n

Source: PubChem (Johns Hopkins Ion Channel Center)
